Assays:
[1] = target: Estrogen receptor (Rattus norvegicus) (UniProt P06211+Q62986)
Rattus norvegicus [2] = species: Rattus norvegicus; test: Separation of antifertility from estrogenic activity in rats was measured; format: functional
Rattus norvegicus [3] = species: Rattus norvegicus; test: Antifertility activity measured as minimum protective dose for prevention of pregnancy in rats; format: functional; parameters: unit not given here
Outline: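 Oral dosing in adult cycling female rats selected in the proestrous phase, 10 animals per dose, with treatment starting on the day of proestrus.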

SMILES | Estrogenic potency [1] | Separation (Rattus norvegicus [2]) | Antifertility potency (Rattus norvegicus [3])
CC[Si](C#C[C@]1(OC(=O)n2ccnc2)CC[C@H]2[C@@H]3CCc4cc(OC)ccc4[C@H]3CC[C@@]21C)(CC)CC | 3 |  | 
CCC[Si](C)(C)C#C[C@]1(O)CC[C@H]2[C@@H]3CCc4cc(O)ccc4[C@H]3CC[C@@]21C | 22 | 14 | 300
C[C@]12CC[C@@H]3c4ccc(O)cc4CC[C@H]3[C@@H]1CC[C@@]2(O)C#C[Si](C)(C)CCl | 17 | 9 | 150
CC[Si]1(C#C[C@]2(O)CC[C@H]3[C@@H]4CCc5cc(O)ccc5[C@H]4CC[C@@]32C)CCCCC1 | 85 | 2.4 | 200
CC[Si]1(C#C[C@]2(O)CC[C@H]3[C@@H]4CCc5cc(O)ccc5[C@H]4CC[C@@]32C)CCCC1 | 120 | 4.2 | 500
CCCC[Si](C)(C)C#C[C@]1(O)CC[C@H]2[C@@H]3CCc4cc(O)ccc4[C@H]3CC[C@@]21C | 20 | 15 | 300
CC[SiH](C#C[C@]1(O)CC[C@H]2[C@@H]3CCc4cc(O)ccc4[C@H]3CC[C@@]21C)CC | 29 | 21 | 600
C[C@]12CC[C@@H]3c4ccc(O)cc4CC[C@H]3[C@@H]1CC[C@@]2(O)C#C[Si](C)(C)Cc1ccccc1 | 12 | 25 | 300
C[C@]12CC[C@@H]3c4ccc(O)cc4CC[C@H]3[C@@H]1CC[C@@]2(O)C#C[Si](C)(C)CBr | 27 | 7.4 | 200
C=CC[Si](C#C[C@]1(O)CC[C@H]2[C@@H]3CCc4cc(O)ccc4[C@H]3CC[C@@]21C)(CC)CC | 44 | 7 | 300
CCC[Si](C#C[C@]1(O)CC[C@H]2[C@@H]3CCc4cc(O)ccc4[C@H]3CC[C@@]21C)(CCC)CCC | 25 | 8 | 200
C=C[Si](C)(C#C[C@]1(O)CC[C@H]2[C@@H]3CCc4cc(O)ccc4[C@H]3CC[C@@]21C)CC (some centres not stated) | 28 | 11 | 300
C#C[Si](C#C[C@]1(O)CC[C@H]2[C@@H]3CCc4cc(O)ccc4[C@H]3CC[C@@]21C)(CC)CC | 37 | 16 | 600
CCC(C)[Si](C)(C)C#C[C@]1(O)CC[C@H]2[C@@H]3CCc4cc(O)ccc4[C@H]3CC[C@@]21C (some centres not stated) | 20 | 15 | 300
CC[Si](C#C[C@]1(O)CC[C@H]2[C@@H]3CCc4cc(O)ccc4[C@H]3CC[C@@]21C)(C#C[C@]1(O)CC[C@H]2[C@@H]3CCc4cc(O)ccc4[C@H]3CC[C@@]21C)CC | 8 |  | 0
C[C@]12CC[C@@H]3c4ccc(O)cc4CC[C@H]3[C@@H]1CC[C@@]2(O)C#C[Si](C)(C)C | 7 | 4.7 | 33
CC[Si](C#C[C@]1(O)CC[C@H]2[C@@H]3CCc4cc(O)ccc4[C@H]3CC[C@@]21C)(CC)CC | 37 | 16 | 600
CCC[Si](C#C[C@]1(O)CC[C@H]2[C@@H]3CCc4cc(O)ccc4[C@H]3CC[C@@]21C)(CC)CC | 39 | 8 | 300
C=C([C@]1(O)CC[C@H]2[C@@H]3CCc4cc(O)ccc4[C@H]3CC[C@@]21C)[Si](CC)(CC)CC | 0.5 | 8 | 4
CC[Si](C#C[C@]1(O)CC[C@H]2[C@@H]3CCc4cc(O)ccc4[C@H]3CC[C@@]21C)(CC)c1ccccc1 | 17 | 10 | 150
CC[Si](/C=C/[C@]1(O)CC[C@H]2[C@@H]3CCc4cc(O)ccc4[C@H]3CC[C@@]21C)(CC)CC | 0.04 | 30 | 1.31
C[C@]12CC[C@@H]3c4ccc(O)cc4CC[C@H]3[C@@H]1CC[C@@]2(O)C#C[Si](C)(C)CCC#N | 37 | 8 | 300
CC[Si](/C=C\[C@]1(O)CC[C@H]2[C@@H]3CCc4cc(O)ccc4[C@H]3CC[C@@]21C)(CC)CC | 0.5 | 20 | 10
CCCCCC[Si](C#C[C@]1(O)CC[C@H]2[C@@H]3CCc4cc(O)ccc4[C@H]3CC[C@@]21C)(CC)CC | 5.2 | 3 | 15

SMILES | Estrogenic potency [1] | Separation (Rattus norvegicus [2]) | Antifertility potency (Rattus norvegicus [3])
CC(C)(C)[Si](C)(C)C#C[C@]1(O)CC[C@H]2[C@@H]3CCc4cc(O)ccc4[C@H]3CC[C@@]21C | 20 | 30 | 600
CC[Si](C#C[C@]1(O)CC[C@H]2[C@@H]3CCc4cc(O)ccc4[C@H]3CC[C@@]21C)(CC)C(C)C | 30 | 10 | 300
CCCC[Si](C#C[C@]1(O)CC[C@H]2[C@@H]3CCc4cc(O)ccc4[C@H]3CC[C@@]21C)(CCCC)CCCC | 2.5 |  | 0
CCCC[Si](C#C[C@]1(O)CC[C@H]2[C@@H]3CCc4cc(O)cc(C(C)=O)c4[C@H]3CC[C@@]21C)(CCCC)CCCC | 4 |  | 0
C#C[C@]1(O)CC[C@H]2[C@@H]3CCc4cc(O)ccc4[C@H]3CC[C@@]21C [ETHINYL ESTRADIOL] |  |  | 100
C[C@]12CC[C@@H]3c4ccc(O)cc4CC[C@H]3[C@@H]1CC[C@@]2(O)/C=C\[Si](C)(C)C | 0.5 | 10 | 5
C[C@]12CC[C@@H]3c4ccc(O)cc4CC[C@H]3[C@@H]1CC[C@@]2(O)C#C[Si](C)(C)CCCCl | 25 | 8 | 200
C=CC[Si](C)(C)C#C[C@]1(O)CC[C@H]2[C@@H]3CCc4cc(O)ccc4[C@H]3CC[C@@]21C | 24 | 10 | 250
CC[Si](C#C[C@]1(O)CC[C@H]2[C@@H]3CCc4cc(OC(C)=O)ccc4[C@H]3CC[C@@]21C)(CC)CC | 34 |  | 600
CC[Si](O)(C#C[C@]1(O)CC[C@H]2[C@@H]3CCc4cc(O)ccc4[C@H]3CC[C@@]21C)CC | 11 | 27 | 300
C[C@]12CC[C@@H]3c4ccc(O)cc4CC[C@H]3[C@@H]1CC[C@@]2(O)C#C[Si](C)(CCl)CCl | 39 | 4 | 150
CC[Si](C)(C#C[C@]1(O)CC[C@H]2[C@@H]3CCc4cc(O)ccc4[C@H]3CC[C@@]21C)CC | 40 | 15 | 600
CC(C)(C)C#C[C@]1(O)CC[C@H]2[C@@H]3CCc4cc(O)ccc4[C@H]3CC[C@@]21C | 0.07 | 14 | 1
C=C([C@]1(O)CC[C@H]2[C@@H]3CCc4cc(O)ccc4[C@H]3CC[C@@]21C)[Si](CCC)(CCC)CCC | 0.5 | 4 | 2
C[C@]12CC[C@@H]3c4ccc(O)cc4CC[C@H]3[C@@H]1CC[C@@]2(O)C#C[Si](C)(C)C(Cl)Cl | 18 | 17 | 300
C[C@]12CC[C@@H]3c4ccc(O)cc4CC[C@H]3[C@@H]1CC[C@@]2(O)/C=C/[Si](C)(C)C | 0.2 |  | 0
CCC(C)[Si](C#C[C@]1(O)CC[C@H]2[C@@H]3CCc4cc(O)ccc4[C@H]3CC[C@@]21C)(CC)CC (some centres not stated) | 57 | 5 | 300
CC(C)[Si](C)(C)C#C[C@]1(O)CC[C@H]2[C@@H]3CCc4cc(O)ccc4[C@H]3CC[C@@]21C | 15 | 20 | 300
CCC[Si](C=C[C@]1(O)CC[C@H]2[C@@H]3CCc4cc(O)ccc4[C@H]3CC[C@@]21C)(CCC)CCC | 0.05 |  | 0
CC[Si](C#C[C@]1(O)CC[C@H]2[C@@H]3CCc4cc(OC5CCCC5)ccc4[C@H]3CC[C@@]21C)(CC)CC | 24 |  | 300
CCCC(=O)Oc1ccc2c(c1)CC[C@@H]1[C@@H]2CC[C@@]2(C)[C@H]1CC[C@]2(C#C[Si](CC)(CC)CC)OC(=O)CCC | 4 |  | 40
C[C@]12CC[C@@H]3c4ccc(O)cc4CC[C@H]3[C@@H]1CC[C@@]2(O)C#C[Si](c1ccccc1)(c1ccccc1)c1ccccc1 | 0.5 |  | 0
CCCC(=O)Oc1ccc2c(c1)CC[C@@H]1[C@@H]2CC[C@@]2(C)[C@H]1CC[C@@]2(O)C#C[Si](CC)(CC)CC | 35 |  | 300
